# In publication PMC10432884 (Clinical and Translational Science, 2023):
# Read-outs that look alike come from different tables or passages of the source.
# Columns and labels:
# [1] = system: healthy subjects; test: SAD phase blood pressure; assay type: in vivo, human; settings: for Mean SBP, LSMs difference from placebo: over 48 h
# [2] = FI phase pharmacokinetics; assay type: in vivo, human
# How it was run: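 Open-label, randomized two-period crossover in 14 healthy subjects. Each received a single 10 mg oral tablet fasted, or ~30 min after a high-fat meal (800–1000 kcal). Washout was 21 days. Plasma (K-EDTA) was sampled predose and 15 min–48 h postdose, plus days 7 and 14 (period 1) and days 5 and 9 (period 2), and assayed by validated LC-MS/MS (LLOQ 1.00 ng/mL). Cmax, AUCτ and AUCinf were compared by ANOVA (food, sequence, period fixed; subject-within-sequence random).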
# [3] = dogs, preclinical experiments, cited from earlier work
# [4] = system: healthy subjects; test: MAD phase blood pressure; assay type: in vivo, human
# How it was run: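 Double-blind MAD phase: four cohorts of 10 healthy subjects, randomized 4:1 to oral tablet (2, 5, 10, 15 mg) or placebo q.d. for 14 days after ≥10 h fast. BP and pulse were recorded predose daily and at 1, 2, 4, 6, 12 h on days 1, 2 and 14. Orthostatic BP was taken 24 and 48 h after the last dose. ANCOVA (treatment, time, treatment×time; random subject; predose covariate) gave LSM differences versus placebo with 95% CI.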
# [5] = system: healthy subjects
# [6] = system: healthy subjects; test: MAD phase CNS test battery; assay type: in vivo, human
# [7] = MAD pooled zagociguat group (n = 32)
# [8] = same subject, 2 mg q.d., day 30
smiles,measurement,setting,value
"Fc1ccccc1Cc1nc(-c2nc(C(F)(F)F)n[nH]2)cn2ccnc12 [zagociguat, 8‐(2‐fluorobenzyl)‐6‐(3‐(trifluoromethyl)‐1H‐1,2,4‐triazol‐5‐yl)imidazo[1,2‐a]pyrazine]","Mean SBP, LSMs difference from placebo","[1]; SAD 3 mg, 95% CI: −9.8, −0.1, p = 0.047",−4.9 mmHg
same,"Mean SBP, LSMs difference from placebo","[1]; SAD 50 mg, 95% CI: −10.0, −0.5, p = 0.032",−5.2 mmHg
same,DBP change,[1]; SAD all dose groups,no decreases
same,SBP change,"[1]; SAD other dose groups (1, 10, 20, 30 mg)",No decreases
same,Food effect,"[2]; FI 10 mg, high-fat meal vs fasted",no food effects were observed
same,C max LSM ratio fed vs. fasted,"[2]; FI 10 mg, 95% CI: 0.94, 1.03",0.99
same,Plasma concentration in predose samples of second treatment period,"[2]; FI, 21-day washout, limit of quantification 1.00 ng/mL",below the limit of quantification
same,CSF/free plasma ratio,[3]; 1 h after oral 1 mg/kg,0.45
same,CSF/free plasma ratio,[3]; 2 h after oral 1 mg/kg,0.32
same,CSF/free plasma ratio,[3]; 4 h after oral 1 mg/kg,0.3
same,CSF/free plasma ratio,[3]; 8 h after oral 1 mg/kg,0.28
same,"Mean DBP, LSMs difference from placebo","[4]; MAD 2 mg q.d., over 14 days, 95% CI: −10.9, −1.3, p = 0.015",−6.1 mmHg
same,"Mean SBP, LSMs difference from placebo","[4]; MAD 2 mg q.d., over 14 days, 95% CI: −11.6, −0.6, p = 0.032",−6.1 mmHg
same,"DBP, maximum difference from placebo","[4]; MAD 5 mg q.d., day 14, 95% CI: −13.0, −2.0, p = 0.009",−7.5 mmHg
same,"Mean DBP, LSMs difference from placebo","[4]; MAD 5 mg q.d., over 14 days, 95% CI: −11.0, −1.4, p = 0.014",−6.2 mmHg
same,SBP or DBP change,[4]; MAD 10 and 15 mg groups,No decreases
same,Reduction in mean diastolic blood pressure,[4]; maximum over dose groups,up to 7.5 mmHg
same,Reduction in mean systolic blood pressure,[4]; maximum over dose groups,up to 6.1 mmHg
same,Subjects discontinued from study drug due to ≥1 TEAE,[5]; MAD 2 mg (n = 8),0 n
same,Subjects with ≥1 SAE,[5]; MAD 2 mg (n = 8),0 n
same,Subjects with ≥1 TEAE,[5]; MAD 2 mg (n = 8),6 (75%) n (%)
same,Subjects with ≥1 study drug related TEAE,[5]; MAD 2 mg (n = 8),6 n
same,TEAEs,[5]; MAD 2 mg (n = 8),17 n
same,Subjects discontinued from study drug due to ≥1 TEAE,[5]; MAD 5 mg (n = 8),0 n
same,Subjects with ≥1 SAE,[5]; MAD 5 mg (n = 8),0 n
same,Subjects with ≥1 TEAE,[5]; MAD 5 mg (n = 8),8 (100%) n (%)
same,Subjects with ≥1 study drug related TEAE,[5]; MAD 5 mg (n = 8),7 n
same,TEAEs,[5]; MAD 5 mg (n = 8),27 n
same,Subjects discontinued from study drug due to ≥1 TEAE,[5]; MAD 10 mg (n = 8),0 n
same,Subjects with ≥1 SAE,[5]; MAD 10 mg (n = 8),0 n
same,Subjects with ≥1 TEAE,[5]; MAD 10 mg (n = 8),8 (100%) n (%)
same,Subjects with ≥1 study drug related TEAE,[5]; MAD 10 mg (n = 8),5 n
same,TEAEs,[5]; MAD 10 mg (n = 8),19 n
same,Subjects with GI TEAEs,[5]; MAD 10 mg group,five
same,Subjects discontinued from study drug due to ≥1 TEAE,[5]; MAD 15 mg (n = 8),0 n
same,Subjects with ≥1 SAE,[5]; MAD 15 mg (n = 8),0 n
same,Subjects with ≥1 study drug related TEAE,[5]; MAD 15 mg (n = 8),5 n
same,TEAEs,[5]; MAD 15 mg (n = 8),18 n
same,Orthostatic hypotension events,[5]; MAD phase,No orthostatic hypotension events
same,Subjects discontinued from study drug due to ≥1 TEAE,[5]; [7],0 n
same,Subjects with ≥1 SAE,[5]; [7],0 n
same,Subjects with ≥1 study drug related TEAE,[5]; [7],23 n
same,TEAEs,[5]; [7],81 n
same,Tolerability,[5]; multiple doses up to 15 mg q.d. for 14 days,well‐tolerated with no safety signals
same,"AST, peak","[5]; one subject, 2 mg q.d., day 16 (after last dose), normal range < 35 U/L",49 U/L
same,"ALT, peak","[5]; one subject, 2 mg q.d., day 16 (after last dose), normal range < 45 U/L",92 U/L
same,"GGT, peak","[5]; one subject, 2 mg q.d., day 16 (after last dose), normal range < 55 U/L",22 U/L
same,ALT at follow-up,[5]; [8],49 U/L
same,AST at follow-up,[5]; [8],43 U/L
same,GGT at follow-up,[5]; [8],23 U/L
same,"pEEG and CNS tests, differences between placebo and zagociguat groups",[6],No dose‐dependent or consistent statistically significant differences
